OX1R antag-1 = blocks the human orexin 1 receptor; OX1R-expressing cells, FRET antagonist read-out; inhibition, % at 6.6 µM; 330,000 tested, 1.8% active; in the data active = inhibition mostly above about 38%, no sharp cut-off; inactive = mostly below about 40%
GPR7 antagonist = human neuropeptides B/W receptor 1 antagonism. GPR7-expressing cells, fluorescence antagonist assay. inhibition, % at 4.4 µM. 290,000 tested, 1.1% active; in the data active = inhibition above about 16%, passing the limit was not always enough;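 also: cells stimulated with the agonist NPW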
Target sequence (P48145 whole entry, looked up): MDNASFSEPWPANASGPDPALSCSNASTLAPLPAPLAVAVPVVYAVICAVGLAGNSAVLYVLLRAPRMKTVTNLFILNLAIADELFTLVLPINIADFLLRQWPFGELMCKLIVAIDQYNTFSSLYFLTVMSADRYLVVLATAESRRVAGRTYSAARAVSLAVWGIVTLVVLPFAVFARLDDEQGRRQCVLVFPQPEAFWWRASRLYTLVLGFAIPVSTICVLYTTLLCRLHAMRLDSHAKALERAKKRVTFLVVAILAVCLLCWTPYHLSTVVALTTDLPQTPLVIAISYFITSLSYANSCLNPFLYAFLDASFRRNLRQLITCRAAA
GalR3 antagonist = blocks the human galanin receptor 3; O60755; HEK293 GalR3-CNG cAMP membrane potential fluorescence; galR3 body fused to GalR1 C-terminus; inhibition, % at 3 µM; 360,000 tested, 0.44% active; AID 651719;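 active = inhibition above the screen-wide average plus 3 SD, cut at about 13% in these data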;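 also: forskolin and galanin both at EC90 stimulate the cells; cAMP rise reported by CNG channel membrane potential dye signal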
Target sequence (O60755 1-299 limits assumed): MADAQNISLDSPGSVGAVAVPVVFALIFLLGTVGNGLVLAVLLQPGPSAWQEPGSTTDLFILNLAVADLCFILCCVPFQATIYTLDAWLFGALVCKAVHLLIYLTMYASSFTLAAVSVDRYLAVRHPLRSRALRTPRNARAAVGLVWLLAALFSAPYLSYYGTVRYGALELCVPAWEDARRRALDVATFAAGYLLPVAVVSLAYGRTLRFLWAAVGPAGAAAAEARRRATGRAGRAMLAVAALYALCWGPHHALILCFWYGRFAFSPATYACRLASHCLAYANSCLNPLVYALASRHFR
CHO parental Ca = counter-screen for OX1R antagonists: effect in parental CHO cells | parental CHO-K1, ATP-induced calcium, Fluo-8 fluorescence | inhibition, % at 5.6 µM | 330,000 tested, 0.63% active | AID 463079;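 active = inhibition above that plate's mean sample inhibition plus 3 SD, cut at about 26% in these data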
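Assay system: parental CHO cells; Read-out basis: percent inhibition of ATP-evoked calcium rise, normalized to controls; Benchmarks: ATP and no-ATP DMSO wells; Compound dosing: single nominal dose of 5.6 µM per compound; Signal: Fluo-8 calcium dye fluorescence; Also added: ATP as calcium-mobilizing challenge; Repeats: singlicate.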
OX1R antag-2 = antagonists of human orexin 1 receptor. AID 434989. inhibition, % at 5 µM. 330,000 tested, 0.43% active. O43613. CHO/OX1R cells, Fluo-8 calcium fluorescence, orexin A;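 active = inhibition above its plate's threshold, mean inhibition of all tested compounds on the plate plus 3 SD, cut at about 37% in these data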
GPR7 antag cf = confirmation of human GPR7 antagonists; shares compounds with GPR7 antagonist; GPR7-expressing cells, calcium fluorescence antagonist mode; inhibition, % at 4.4 µM; 2,400 tested, 52% active; in the data active = inhibition above about 24%;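 also: stimulated with the GPR7 agonist NPW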
MCHR1 antagonist = counter-screen for GPR7 antagonists: antagonists of human MCHR1; 2,400 tested, 62% active; shares compounds with GPR7 antagonist; inhibition, % at 4.4 µM; MCHR1-expressing cells, fluorescence antagonist assay; AID 2148; in the data active = inhibition above about 22%
A number is an active result; - = inactive; . = no result given. Compounds with a hit are over-represented: about 3.1% of the library has one in this group of screens.

SMILES	OX1R antag-1	GPR7 antagonist	GalR3 antagonist	CHO parental Ca	OX1R antag-2	GPR7 antag cf	MCHR1 antagonist
Cc1ccc(CSCCNC(=O)c2ccccc2)cc1	-	-	-	-	-	.	.
COc1cc(C=O)ccc1OC(=O)N1CCOCC1	-	-	-	-	-	.	.
CCN(Cc1ccccc1)Cc1nnnn1Cc1ccccc1	-	26	-	-	-	-	-
Cc1ccc([C@@H]2CC=C(C(=O)O)[C@H](c3ccc(Cl)cc3)N2S(=O)(=O)c2ccc(C)cc2)cc1	-	.	-	-	-	.	.
CCCCN(CC(=O)Nc1c(C)cccc1CC)C(=O)SCC	-	36	.	-	-	39	30
C=CCSc1nnc(CCc2ccccc2)n1N	.	.	-	.	.	.	.
COc1cccc(NC(=O)COC(=O)c2c3c(nc4ccccc24)CCC(C)C3)c1 (configuration not stated)	36	39	-	-	-	26	63
CCCCN1C(=O)C(NC(C)=O)c2cc(Br)ccc21 (configuration not stated)	-	53	-	-	-	26	-
CCC(C)N(C(=O)Cn1nnc(-c2ccc(F)cc2)n1)C1CCS(=O)(=O)C1 (configuration not stated)	-	-	-	-	-	.	.
Cc1ccc(C)c(CN2CCC(CNC(=O)Nc3ccc(F)c(Cl)c3)CC2)c1	-	38	-	-	-	40	68
CCCC(c1nnnn1Cc1ccco1)N1CCN(c2cc(Cl)ccc2C)CC1 (configuration not stated)	-	26	-	-	-	35	50
Cc1cccc(C)c1NC(=O)c1ccc(-c2cc(F)ccc2F)o1	.	.	-	.	.	.	.
O=C1NC[C@H](CCCCN2CCN(CCc3ccccc3)C(=O)C2=O)N(Cc2ccccc2)C1=O	.	.	-	.	.	.	.
Cc1ccc(C)c(OCC(O)CN2CCc3ccccc3C2)c1C (configuration not stated)	-	-	-	-	-	.	.
CC(=O)c1cccc(NC(=S)NC(=O)Cc2ccc(Cl)cc2)c1	-	36	-	-	-	55	35
CN(CC(=O)Nc1cccc(F)c1)C(=O)CSc1nc2ccccc2s1	-	.	-	-	-	.	.
Cc1cccc2cc(CN(Cc3ccccc3)C(=S)NCCCN(C)C)c(=O)[nH]c12	-	53	-	-	-	48	28
COc1ccc(Cl)cc1NC(=O)CNc1ccccc1CN(C)C1CCCCC1	-	27	-	-	-	35	47
c1ccc(CN2CCC3CC2c2cc(N4CCOCC4)ccc23)cc1 (configuration not stated)	.	.	-	.	.	.	.
CCOC(=O)c1sc(NC(=O)C2CCC2)cc1C	-	-	-	-	-	.	.
CCC(C)(C)c1ccc(OCCCC[n+]2ccc(C)cc2)c(C(C)(C)CC)c1	-	69	-	-	-	74	83
N#CCOC(=O)[C@H](Cc1c[nH]c2ccccc12)NS(=O)(=O)c1ccc(Cl)cc1	-	43	-	-	-	49	33
Cc1ccc(CN(Cc2cc3cccc(C)c3[nH]c2=O)C(=S)NCCCN(C)C)cc1	-	36	-	-	-	47	30
COc1ccccc1CNC(=O)CN(C)Cc1ccc(SC)cc1	-	26	-	-	-	37	36
CC(=O)Nc1ccc(C(=O)N2CCCCC2c2cc(C(=O)NCc3cccnc3)no2)cc1 (configuration not stated)	.	.	-	.	.	.	.
SMILES	OX1R antag-1	GPR7 antagonist	GalR3 antagonist	CHO parental Ca	OX1R antag-2	GPR7 antag cf	MCHR1 antagonist
O=C(C1CCCN1S(=O)(=O)c1cccc2nsnc12)N1CCCCC1 (configuration not stated)	-	-	-	-	-	.	.
O=c1[nH]c(=S)[nH]c2c1C(c1ccccc1)OC(C1CCCCC1)C2 (configuration not stated)	.	.	-	.	.	.	.
CN(CC(=O)Nc1cccc(F)c1)CC(=O)Nc1cccc(S(=O)(=O)N(C)c2ccccc2)c1	.	.	-	.	.	.	.
CN(c1ccccc1)P(=O)(N(C)c1ccccc1)N(C)c1ccccc1	-	28	-	-	-	34	37
O=C(Nc1ccc(Cl)cc1)c1cccc(NC2=NC3CS(=O)(=O)CC3S2)c1 (configuration not stated)	-	24	.	-	-	-	-
CC(C)c1ccc(NC(=O)[C@H](Cc2c[nH]c3ccccc23)NC(=O)[C@@H]2Cc3ccccc3CN2)cc1	-	27	-	-	-	-	-
O=C(Nc1nnc([C@@H]2C[C@H](O)[C@@H](CO)O2)s1)NC1CCCCC1	.	.	-	.	.	.	.
Cc1ccccc1CNC(=O)c1ccc(CSCc2ccccc2)cc1	-	32	-	-	-	25	48
O=C(NNC(=O)c1ccncc1)Nc1cccc([N+](=O)[O-])c1	-	-	-	-	-	.	.
CC(C)(C)c1ccc(S(=O)(=O)Nc2ccccn2)cc1	-	-	-	-	-	.	.
CCOc1ccc2nc3ccc4[nH]onc4c3c2c1	44	28	-	-	-	48	46
COc1ccc(Cl)cc1NC(=O)CCCn1c(=O)c2cccn2c2cccnc21	.	.	-	.	.	.	.
Clc1cccc(CN2CCc3c([nH]c4ccccc34)C2)c1Cl	-	50	-	-	-	47	29
Cc1cc(N2CCN(C(C(=O)NC3CCCC3)C(C)C)CC2)c2ccccc2n1 (configuration not stated)	.	.	-	.	.	.	.
Cc1cc2nccc(-c3ccccn3)n2n1	-	-	-	-	-	.	.
CCC(C)NCCOCCOc1ccc(Cl)cc1Br (configuration not stated)	-	47	-	-	-	-	-
O=C(NCCS(=O)(=O)NCc1ccccc1Cl)c1ccccc1	-	.	-	-	-	.	.
CCCCCCCCN1C(=O)[C@H](CC(=O)NCCc2ccccc2OC)C[C@@]2(C(=O)OCC)CCCC=C12	.	.	-	.	.	.	.
C[C@@H]1CN([C@H](C)CO)C(=O)CCCn2cc(nn2)CO[C@H]1CN(C)C(=O)Nc1ccnc(N2CCOCC2)c1	.	.	-	.	.	.	.
Cc1ccc(S(=O)(=O)/N=C(/Nc2ccc(O)c(C(=O)O)c2)c2ccccc2)cc1	-	.	-	-	-	.	.
O=S(=O)(/C=C/c1ccccc1)c1ccccc1	-	-	-	-	-	.	.
Cc1ccc(Cc2c(-c3cccc(Br)c3)nc3cc(C)c(Br)c(C)n23)cc1	.	.	-	.	.	.	.
